Results on 15 compounds are retold here after BindingDB's records for doi:10.1016/j.ejmech.2011.01.008 (University of Lisbon, 2011).

pIC50: −log10 of the molar value. Bounds are passed on as bounds.

The target of assay [1] is T1, Falcipain 2 (Plasmodium falciparum, UniProt Q9N6S8).
T1 sequence (Q9N6S8 whole entry): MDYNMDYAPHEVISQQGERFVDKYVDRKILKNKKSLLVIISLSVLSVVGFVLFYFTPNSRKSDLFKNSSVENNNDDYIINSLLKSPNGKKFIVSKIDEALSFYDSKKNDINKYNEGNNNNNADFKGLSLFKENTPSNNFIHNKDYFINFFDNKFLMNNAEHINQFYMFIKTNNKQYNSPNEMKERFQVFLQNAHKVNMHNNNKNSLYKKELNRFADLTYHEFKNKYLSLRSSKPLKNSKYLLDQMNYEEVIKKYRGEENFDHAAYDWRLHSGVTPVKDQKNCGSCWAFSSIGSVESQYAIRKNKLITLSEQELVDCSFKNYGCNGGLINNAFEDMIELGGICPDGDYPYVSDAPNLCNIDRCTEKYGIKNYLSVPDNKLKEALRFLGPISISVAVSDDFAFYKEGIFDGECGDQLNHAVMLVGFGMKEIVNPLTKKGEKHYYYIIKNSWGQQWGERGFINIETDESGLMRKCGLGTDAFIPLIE
Briefly: Inhibition of Plasmodium falciparum falcipain 2 incubated with compound for 10 mins before addition of 25 uM Z-Leu-Arg-AMC substrate by fluorescence spectrophotometry. The procedure, abridged: (§1)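 Run at 25 °C in 100 mM sodium acetate pH 6.0 with 5 mM DTT and 0.75% DMSO. Enzyme was preincubated 10 min with compound diluted from DMSO, then Z-Leu-Arg-AMC was added and fluorescence was read immediately. Eight inhibitor concentrations were made by fivefold serial dilution. IC50 was fitted to percent inhibition versus a no-inhibitor control against log concentration.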

The target in assay [2] is Cysteine protease falcipain-3 (Plasmodium falciparum, UniProt Q9NAW4). The experiment in a line: Inhibition of Plasmodium falciparum falcipain 3 incubated with compound for 10 mins before addition of 25 uM Z-Leu-Arg-AMC substrate by fluorescence spectrophotometry. A digest of the protocol: as §1
Sequence of Cysteine protease falcipain-3 (Q9NAW4 1-492): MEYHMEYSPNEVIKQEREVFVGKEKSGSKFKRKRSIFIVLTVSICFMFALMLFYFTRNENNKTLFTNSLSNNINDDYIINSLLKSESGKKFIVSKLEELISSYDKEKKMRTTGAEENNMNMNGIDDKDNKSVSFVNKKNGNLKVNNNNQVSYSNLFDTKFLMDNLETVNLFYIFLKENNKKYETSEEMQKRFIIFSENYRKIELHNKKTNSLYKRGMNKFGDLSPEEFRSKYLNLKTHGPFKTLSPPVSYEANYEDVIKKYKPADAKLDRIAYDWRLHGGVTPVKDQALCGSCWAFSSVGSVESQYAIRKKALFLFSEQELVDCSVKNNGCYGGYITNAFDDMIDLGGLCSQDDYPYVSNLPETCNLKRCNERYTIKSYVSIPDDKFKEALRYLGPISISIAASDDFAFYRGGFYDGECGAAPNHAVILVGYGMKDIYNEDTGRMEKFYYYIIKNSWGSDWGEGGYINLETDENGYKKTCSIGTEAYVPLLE

For `O=C1Nc2ccccc2C1C=Nc1ccccc1` (stereo not drawn) [3-((phenylamino)methylene)indolin-2-one], the pIC50 (commonly −log10 of the IC50, conventionally taken in molar units) in assay [1] is less than 4.30. In the case of `CC(C)CCNC(=O)[C@H](CC(C)C)N=CC1C(=O)N(C)c2ccccc21` (stereo partly drawn) [(Z/E)-(S)-N-isopentyl-4-methyl-2-((1-methyl-2-oxoindolin-3-ylidene)methylamino)pentanamide], the pIC50 in assay [1] and in assay [2] was less than 4.30 each time. In the case of `CC(C)CCNC(=O)[C@H](CC(C)C)N=CC1C(=O)Nc2ccc(Cl)cc21` (stereo partly drawn) [(Z/E)-(S)-2-((5-chloro-2-oxoindolin-3-ylidene)methylamino)-N-isopentyl-4-methylpentanamide], the pIC50 in assay [2] was less than 4.30.

Take `CC(C)CCNC(=O)[C@H](CCc1ccccc1)N=CC1C(=O)Nc2ccccc21` (stereo partly drawn) [(Z/E)-(S)-N-isopentyl-2-((2-oxoindolin-3-ylidene)methylamino)-4-phenylbutanamide]: the pIC50 in assay [2] was less than 4.30. Take `CCOC(=O)CN=CC1C(=O)Nc2ccccc21` (stereo not drawn) [(Z/E)-ethyl 2-((2-oxoindolin-3-ylidene)methylamino)acetate]: the pIC50 in assay [1] is less than 4.30. For the compound `O=C1Nc2ccccc2C1C=NCCCNc1ccnc2cc(Cl)ccc12` (stereo not drawn) [(Z/E)-3-((3-(7-chloroquinolin-4-ylamino)propylamino)methylene)indolin-2-one], the negative logarithm of the IC50 (pIC50) in assay [1] was less than 4.30. In the case of `CC(C)CCNC(=O)[C@H](CCc1ccccc1)N=CC1C(=O)Nc2c(Cl)cccc21` (stereo partly drawn) [(Z/E)-(S)-2-((7-chloro-2-oxoindolin-3-ylidene)methylamino)-N-isopentyl-4-phenylbutanamide], in assay [2], the pIC50 was less than 4.30. As for `O=C1Nc2ccc(Cl)cc2C1C=NCCCNc1ccnc2cc(Cl)ccc12` (stereo not drawn) [(Z/E)-5-chloro-3-((3-(7-chloroquinolin-4-ylamino)propylamino)methylene)indolin-2-one], in assay [1], the pIC50 is less than 4.30. As for `CC(C)CCNC(=O)[C@H](CC(C)C)N=CC1C(=O)Nc2ccccc21` (stereo partly drawn) [(Z/E)-(S)-N-isopentyl-4-methyl-2-((2-oxoindolin-3-ylidene)methylamino)pentanamide], the pIC50 in assay [1] and in assay [2] was less than 4.30 throughout.

With `O=C1Nc2cc(Cl)ccc2C1C=NCCCNc1ccnc2cc(Cl)ccc12` (stereo not drawn) [(Z/E)-6-chloro-3-((3-(7-chloroquinolin-4-ylamino)propylamino)methylene)indolin-2-one], the pIC50 in assay [1] was less than 4.30.

Regarding `CC(C)CCNC(=O)CN=CC1C(=O)Nc2ccccc21` (stereo not drawn) [(Z/E)-N-isopentyl-2-((2-oxoindolin-3-ylidene)methylamino)acetamide], the pIC50 in assay [1] and in assay [2] was less than 4.30 throughout. On to `CCOC(=O)[C@H](Cc1ccccc1)N=CC1C(=O)Nc2ccccc21` (stereo partly drawn) [(Z/E)-(S)-ethyl 2-((2-oxoindolin-3-ylidene)methylamino)-3-phenylpropanoate], for which the pIC50 in assay [1] is less than 4.30. Regarding `O=C1Nc2c(Cl)cccc2C1C=NCCCNc1ccnc2cc(Cl)ccc12` (stereo not drawn) [(Z/E)-7-chloro-3-((3-(7-chloroquinolin-4-ylamino)propylamino)methylene)indolin-2-one], in assay [1], the pIC50 is less than 4.30. On the same count and under the same terms, for `CN1C(=O)C(C=NCCCNc2ccnc3cc(Cl)ccc23)c2ccccc21` (stereo not drawn) [(Z/E)-3-((3-(7-chloroquinolin-4-ylamino)propylamino)methylene)-1-methylindolin-2-one] the value was less than 4.30.

As to `CC(C)CCNC(=O)[C@H](Cc1ccccc1)N=CC1C(=O)Nc2ccc(Cl)cc21` (stereo partly drawn) [(Z/E)-(S)-2-((5-chloro-2-oxoindolin-3-ylidene)methylamino)-N-isopentyl-3-phenylpropanamide], the pIC50 in assay [2] is less than 4.30.
